The values that follow come from ChEMBL document CHEMBL1122536, “Novel pyrimidine and 1,3,5-triazine hypolipidemic agents” (J Med Chem, 1984).

A value given as a limit tells only on which side of the number the result lay.

The test system of data set [1] is Rattus norvegicus. As to the kind of experiment: Hypolipidemic activity was assessed by measuring alpha-cholesterol in Sprague-Dawley male rats at 50 mg/kg. The format is functional. The following applies: dose 50 mg/kg. The procedure, abridged: (§1)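 Male Sprague-Dawley rats (185-g mean bodyweight) on a normal diet were dosed orally for 4 consecutive days at 50 mg/kg or 200 mg/kg. They were fasted 18 h, and blood was drawn from the abdominal aorta 24 h after the last dose. Serum total cholesterol, triglycerides (mg/100 mL) and lipoprotein α-cholesterol (% of total cholesterol) were measured. Groups of 10–40 rats were compared with controls by Student's t test.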

Data set [2] is described as follows: Evaluated for the dose that causes 50 % lethality in Sprague-Dawley male rats. The format is ADME, organism-based. Conditions: rat, in vivo.
For data set [3], the system named is Rattus norvegicus. As to the kind of experiment: Hypolipidemic activity was assessed by measuring body weight in F 344 rats at 20 mg/kg.
Data set [4] concerns Rattus norvegicus. The experiment in a line: Hyperlipidemic activity was assessed by measuring liver weight in Sprague-Dawley male rats at 50 mg/kg. It is filed as functional. The method in brief: (§2)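 Sprague-Dawley rats were fed the hyperlipidemic Nath's diet for 15 days and dosed orally at 50 or 200 mg/kg, or at 6.25, 12.5 and 25 mg/kg on a diet with 0.5% cholesterol and cholic acid. After an 18-h fast they were killed on day 16, 24 h after the last dose. Serum total cholesterol and triglycerides were assayed, and liver weight was expressed per 100 g bodyweight. Groups were compared with Nath's-diet controls by Student's t test.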

Data set [5] relates to Rattus norvegicus. As to the kind of experiment: Hypolipidemic activity was assessed in variation of the liver enzyme catalase was expressed as units per mg of protein in F 344 rats at 20 mg/kg.
Data set [6] has as its system Rattus norvegicus. As to the kind of experiment: Hypolipidemic activity was assessed in variation of palmitoyl-CoA oxide (umol/min mg) in F 344 rats at 20 mg/kg.
The subject of data set [7] is Rattus norvegicus. As to the kind of experiment: Hypolipidemic activity was assessed by measuring cholesterol in Sprague-Dawley male rats at 50 mg/kg. It is filed as functional. The procedure, abridged:
as §1

Data set [8] has as its system Rattus norvegicus. As to the kind of experiment: Hypolipidemic activity was assessed by measuring triglycerides in Sprague-Dawley male rats at 50 mg/kg. The format is functional. The procedure, abridged:
as §1

Data set [9] has as its system Rattus norvegicus. The experiment in a line: Hypolipidemic activity was assessed in Variation of the carnitine acetyl transferase was expressed as units per mg of protein in F 344 rats at 20 mg/kg.
Data set [10] relates to Rattus norvegicus. As to the kind of experiment: Hypolipidemic activity was assessed by measuring liver weight in Sprague-Dawley male rats at 50 mg/kg. It is filed as functional. The following applies: dose 20 mg/kg; in the assay text read “F 344 rats at 20 mg/kg” for “Sprague-Dawley male rats at 50 mg/kg”.
The subject of data set [11] is Rattus norvegicus. The experiment in a line: Hyperlipidemic activity was assessed by measuring triglycerides in Sprague-Dawley male rats at 50 mg/kg. It is filed as functional. The procedure, abridged: as §2
The test system of data set [12] is Rattus norvegicus. As to the kind of experiment: Hypolipidemic activity was assessed inVariation of the enoyl-CoA oxide (umol/min mg) in F 344 rats at 20 mg/kg.
Data set [13] deals with Rattus norvegicus. The experiment in a line: Hyperlipidemic activity was assessed by measuring cholesterol in Sprague-Dawley male rats at 50 mg/kg. It is filed as functional. The procedure, abridged: as §2
Data set [14] concerns Rattus norvegicus. The experiment in a line: Hyperlipidemic activity was assessed by measuring triglycerides in Sprague-Dawley male rats at 200 mg/kg. The format is functional. The method in brief: as §2
The test system of data set [15] is Rattus norvegicus. The experiment in a line: Hypolipidemic activity was assessed in Variation of the liver enzyme catalase was expressed as units per mg of protein. in F 344 rats at 20 mg/kg.
The test system of data set [16] is Rattus norvegicus. The experiment in a line: Hyperlipidemic activity was assessed by measuring cholesterol in Sprague-Dawley male rats at 200 mg/kg.
The test system of data set [17] is Rattus norvegicus. The experiment in a line: Hypolipidemic activity was assessed in Variation of palmitoyl-CoA oxide (umol/min mg) in F 344 rats at 20 mg/kg.
Data set [18] deals with Rattus norvegicus. The experiment in a line: Hypolipidemic activity was assessed in Variation of the enoyl-CoA oxide (umol/min mg) in F 344 rats at 20 mg/kg.
Data set [19] has as its system Rattus norvegicus. The experiment in a line: Hypolipidemic activity was assessed by measuring liver weight in Sprague-Dawley male rats at 200 mg/kg. It is filed as functional. The procedure, abridged:
as §2

Broadly, the LD50 is the dose expected to kill half of the subjects tested. A higher LD50 goes with lower toxicity. Compound `Cc1cccc(Nc2cc(Cl)nc(OCC(=O)O)n2)c1C` registered an Alpha-cholesterol in [1] of under 83.8%. The 50% lethal dose (LD50) in [2] worked out at 1080 mg/kg. The compound further displayed a Body weight in [3] of 245 g. The values for the Liver weight in data set [4] and in data set [10] were 6.29 g 100g-1 and 4.5 g (100g of body weight)-1, respectively. The same compound gave a Catalase in data set [5] of 77 U/mg protein. Moreover, in data set [6], the Palmitoyl-CoA oxid is 0.088 µM/min/mg. Further, the Cholesterol in data set [7] was under 57.3 mg 100ml-1; in data set [13] it was under 548.8 mg 100ml-1. The Triglycerides in [8] is under 67.3 mg/100 mL; in data set [11] it was under 215.6 mg 100ml-1. Moreover, the Carnitine acetyl transferase in data set [9] was 10 U/mg protein. The compound further yielded an Enoyl-CoA hydratase in data set [12] of 2.5 µM/min/mg.

Regarding `Cc1cccc(Nc2cc(Cl)nc(N(C)C)n2)c1C` [LODINIXIL], the Alpha-cholesterol in data set [1] turned out to be 69.6%. Also, the LD50 in data set [2] is under 2500 mg/kg. In data set [3], this compound gave a Body weight of 268 g. The Triglycerides was under 182 mg 100ml-1 in [14] and 96.5 mg/100 mL in [8]. Also, the results for the Cholesterol in [7] and in data set [16] were 57.8 mg 100ml-1 and 771 mg 100ml-1, respectively. Moreover, the Carnitine acetyl transferase in [9] worked out at 7 U/mg protein. This compound also came in with a Catalase in data set [15] of 38 U/mg protein. The results for the Liver weight in data set [10] and in data set [19] were 3.9 g (100g of body weight)-1 and 5.97 g 100g-1, respectively. In data set [17], this compound gave a Palmitoyl-CoA oxid of 0.015 µM/min/mg. Also, in data set [18], the Enoyl-CoA hydratase is 3.8 µM/min/mg.
